In ChEMBL document CHEMBL2062453, “Lead optimization through VLAK protocol: new annelated pyrrolo-pyrimidine derivatives as antitumor agents” (2012):

Columns and labels:
Format in all cases: functional
MOLT-4 = assay: Cytotoxicity against human MOLT4 cells assessed as cell growth at 10 uM after 48 hrs by SRB assay relative to control; conditions: MOLT-4, 48 h, read-out: Activity
SR = assay: Cytotoxicity against human SR cells assessed as cell growth at 10 uM after 48 hrs by SRB assay relative to control; conditions: read-out: Activity
Summary of the method: (§1)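 NCI single-dose primary screen across about 60 human tumour lines. Each line was inoculated and preincubated on microtiter plates, then exposed to one concentration of agent for 48 h. Growth is reported as percent growth (G%) of treated cells versus untreated control cells.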

A549 = assay: Cytotoxicity against human A549 cells assessed as cell growth at 10 uM after 48 hrs by SRB assay relative to control; conditions: A549, 48 h, read-out: Activity
Summary of the method: (§2)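 NCI primary screen of about 60 human tumour lines. Cells inoculated and preincubated, then a single test concentration added and cultures incubated 48 h. Result given as percent growth (G%) of treated versus untreated control cells.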

EKVX = assay: Cytotoxicity against human EKVX cells assessed as cell growth at 10 uM after 48 hrs by SRB assay relative to control; conditions: read-out: Activity; summary of the method: as §2
NCI-H226 = assay: Cytotoxicity against human NCI-H226 cells assessed as cell growth at 10 uM after 48 hrs by SRB assay relative to control; conditions: NCI-H226, 48 h, read-out: Activity
NCI-H322M = assay: Cytotoxicity against human NCI-H322M cells assessed as cell growth at 10 uM after 48 hrs by SRB assay relative to control; conditions: read-out: Activity
HCC 2998 = assay: Cytotoxicity against human HCC2998 cells assessed as cell growth at 10 uM after 48 hrs by SRB assay relative to control; conditions: HCC 2998, 48 h, read-out: Activity; summary of the method: as §2
HCT-116 = assay: Cytotoxicity against human HCT116 cells assessed as cell growth at 10 uM after 48 hrs by SRB assay relative to control; conditions: HCT-116, 48 h, read-out: Activity; summary of the method: as §2
HCT-15 = assay: Cytotoxicity against human HCT15 cells assessed as cell growth at 10 uM after 48 hrs by SRB assay relative to control; conditions: HCT-15, 48 h, read-out: Activity; summary of the method: as §2
KM12 = assay: Cytotoxicity against human KM12 cells assessed as cell growth at 10 uM after 48 hrs by SRB assay relative to control; conditions: KM12, 48 h, read-out: Activity; summary of the method: as §2
SF-268 = assay: Cytotoxicity against human SF268 cells assessed as cell growth at 10 uM after 48 hrs by SRB assay relative to control; conditions: SF-268, 48 h, read-out: Activity
SF-295 = assay: Cytotoxicity against human SF295 cells assessed as cell growth at 10 uM after 48 hrs by SRB assay relative to control; conditions: SF-295, 48 h, read-out: Activity
SF-539 = assay: Cytotoxicity against human SF539 cells assessed as cell growth at 10 uM after 48 hrs by SRB assay relative to control; conditions: SF-539, 48 h, read-out: Activity
SNB-75 = assay: Cytotoxicity against human SNB75 cells assessed as cell growth at 10 uM after 48 hrs by SRB assay relative to control; conditions: SNB-75, 48 h, read-out: Activity
U-251 = assay: Cytotoxicity against human U251 cells assessed as cell growth at 10 uM after 48 hrs by SRB assay relative to control; conditions: U-251, 48 h, read-out: Activity; summary of the method: as §1
LOX IMVI = assay: Cytotoxicity against human LOXIMVI cells assessed as cell growth at 10 uM after 48 hrs by SRB assay relative to control; conditions: read-out: Activity; summary of the method: as §2
SK-MEL-2 = assay: Cytotoxicity against human SK-MEL-2 cells assessed as cell growth at 10 uM after 48 hrs by SRB assay relative to control; conditions: SK-MEL-2, 48 h, read-out: Activity
SK-MEL-28 = assay: Cytotoxicity against human SK-MEL-28 cells assessed as cell growth at 10 uM after 48 hrs by SRB assay relative to control; conditions: SK-MEL-28, 48 h, read-out: Activity
OVCAR-4 = assay: Cytotoxicity against human OVCAR4 cells assessed as cell growth at 10 uM after 48 hrs by SRB assay relative to control; conditions: OVCAR-4, 48 h, read-out: Activity
OVCAR-5 = assay: Cytotoxicity against human OVCAR5 cells assessed as cell growth at 10 uM after 48 hrs by SRB assay relative to control; conditions: OVCAR-5, 48 h, read-out: Activity
NCI/ADR-RES = assay: Cytotoxicity against human NCI/ADR-RES cells assessed as cell growth at 10 uM after 48 hrs by SRB assay relative to control; conditions: read-out: Activity
SK-OV-3 = assay: Cytotoxicity against human SKOV3 cells assessed as cell growth at 10 uM after 48 hrs by SRB assay relative to control; conditions: SK-OV-3, 48 h, read-out: Activity
A498 = assay: Cytotoxicity against human A498 cells assessed as cell growth at 10 uM after 48 hrs by SRB assay relative to control; conditions: A498, 48 h, read-out: Activity; summary of the method: as §2
ACHN = assay: Cytotoxicity against human ACHN cells assessed as cell growth at 10 uM after 48 hrs by SRB assay relative to control; conditions: read-out: Activity; summary of the method: as §2
RXF 393 = assay: Cytotoxicity against human RXF393 cells assessed as cell growth at 10 uM after 48 hrs by SRB assay relative to control; conditions: RXF 393, 48 h, read-out: Activity
TK-10 = assay: Cytotoxicity against human TK10 cells assessed as cell growth at 10 uM after 48 hrs by SRB assay relative to control; conditions: TK-10, 48 h, read-out: Activity; summary of the method: as §1
UO-31 = assay: Cytotoxicity against human UO31 cells assessed as cell growth at 10 uM after 48 hrs by SRB assay relative to control; conditions: UO-31, 48 h, read-out: Activity; summary of the method: as §1
PC-3 = assay: Cytotoxicity against human PC3 cells assessed as cell growth at 10 uM after 48 hrs by SRB assay relative to control; conditions: PC-3, 48 h, read-out: Activity
DU-145 = assay: Cytotoxicity against human DU145 cells assessed as cell growth at 10 uM after 48 hrs by SRB assay relative to control; conditions: DU-145, 48 h, read-out: Activity; summary of the method: as §2
MCF7 = assay: Cytotoxicity against human MCF7 cells assessed as cell growth at 10 uM after 48 hrs by SRB assay relative to control; conditions: MCF7, 48 h, read-out: Activity; summary of the method: as §2
MDA-MB-231 = assay: Cytotoxicity against human MDA-MB-231 cells assessed as cell growth at 10 uM after 48 hrs by SRB assay relative to control; conditions: MDA-MB-231, 48 h, read-out: Activity; summary of the method: as §2
MDA-MB-468 = assay: Cytotoxicity against human MDA-MB-468 cells assessed as cell growth at 10 uM after 48 hrs by SRB assay relative to control; conditions: MDA-MB-468, 48 h, read-out: Activity
NCI-H460 = assay: Cytotoxicity against human NCI-H460 cells assessed as cell growth at 10 uM after 48 hrs by SRB assay relative to control; conditions: NCI-H460, 48 h, read-out: Activity

Compound	growth at 10 µM (MOLT-4) [%]	growth at 10 µM (SR) [%]	growth at 10 µM (A549) [%]	growth at 10 µM (EKVX) [%]	growth at 10 µM (NCI-H226) [%]	growth at 10 µM (NCI-H322M) [%]	growth at 10 µM (HCC 2998) [%]	growth at 10 µM (HCT-116) [%]	growth at 10 µM (HCT-15) [%]	growth at 10 µM (KM12) [%]	growth at 10 µM (SF-268) [%]	growth at 10 µM (SF-295) [%]	growth at 10 µM (SF-539) [%]	growth at 10 µM (SNB-75) [%]	growth at 10 µM (U-251) [%]	growth at 10 µM (LOX IMVI) [%]	growth at 10 µM (SK-MEL-2) [%]	growth at 10 µM (SK-MEL-28) [%]	growth at 10 µM (OVCAR-4) [%]	growth at 10 µM (OVCAR-5) [%]	also measured
CSC1=Nc2c(c(C)c(-c3ccccc3)n2CCCCl)C2=NC(=O)CN12	51	13	74	54	79	82	72	27	65	26	77	43	62	21	52	50	75	56	76	86	growth at 10 µM (NCI/ADR-RES): 58%; growth at 10 µM (SK-OV-3): 88%; growth at 10 µM (A498): 47%; growth at 10 µM (ACHN): 88%; growth at 10 µM (RXF 393): 95%; growth at 10 µM (TK-10): 105%; growth at 10 µM (UO-31): 57%; growth at 10 µM (PC-3): 69%; growth at 10 µM (DU-145): 95%; growth at 10 µM (MCF7): 36%; growth at 10 µM (MDA-MB-231): 65%; growth at 10 µM (MDA-MB-468): 47%
CSC1=Nc2c(c(C)c(-c3ccccc3)n2CCCN2CCN(C)CC2)C2=NC(=O)CN12	79	70	90	96	76	97	100	93	102	99	88	110	86	51	101	93	92	103	89	99	growth at 10 µM (NCI-H460): 101%; growth at 10 µM (NCI/ADR-RES): 98%; growth at 10 µM (SK-OV-3): 96%; growth at 10 µM (A498): 93%; growth at 10 µM (ACHN): 90%; growth at 10 µM (RXF 393): 106%; growth at 10 µM (TK-10): 127%; growth at 10 µM (UO-31): 78%; growth at 10 µM (DU-145): 101%; growth at 10 µM (MCF7): 86%; growth at 10 µM (MDA-MB-231): 82%; growth at 10 µM (MDA-MB-468): 79%
CSC1=Nc2c(c(C)c(-c3ccccc3)n2CCCN2CCCCC2)C2=NC(=O)CC(C)N12 (stereo unspecified)	68	2	32	42	69	62	61	43	81	2	66	39	79	50	12	42	63	43	44	83	growth at 10 µM (NCI-H460): 38%; growth at 10 µM (NCI/ADR-RES): 82%; growth at 10 µM (SK-OV-3): 27%; growth at 10 µM (A498): 81%; growth at 10 µM (ACHN): 67%; growth at 10 µM (RXF 393): 56%; growth at 10 µM (TK-10): 49%; growth at 10 µM (UO-31): 57%; growth at 10 µM (DU-145): 48%; growth at 10 µM (MCF7): 14%; growth at 10 µM (MDA-MB-231): 70%; growth at 10 µM (MDA-MB-468): -19%
